An excerpt weighted towards active compounds, which were near 2.2% of everything screened.
PvdQ inh: P. aeruginosa PvdQ acylase inhibition. 340,000 compounds, 0.063% hits. AID 488965. purified PvdQ acylase, fluorescence plate reader. inhibition, % at 10 µM; in the data active means inhibition above about 30%, passing the limit was not always enough;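 further: 0% = vehicle neutral wells and 100% = reference inhibitor wells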
IMP-1 inhibitor: blocks Pseudomonas aeruginosa IMP-1 metallo-beta-lactamase | 290,000 compounds, 0.45% hits | inhibition, % at 5.6 µM | purified IMP-1, nitrocefin hydrolysis, epi-absorbance fluorescence;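 active means inhibition above the mean plus 3 SD of all compounds in the same screening run, cut at about 4.5% in these data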;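 further: 0% = IMP-1 with DMSO and 100% = DMSO wells lacking enzyme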
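System: Purified IMP-1 | Read-out basis: Percent enzyme inhibition | Controls: IMP-1 with DMSO as 0%, enzyme-free DMSO as 100% | Replicates: One well per compound | Doses: 5.6 µM nominal single concentration | Detection: Epi-absorbance fluorescence, 480 nm excitation, 530 nm emission | Incubation: 25 °C, 15 min preincubation, 25 min reaction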
Yeast superoxide: yeast age-related superoxide inhibition as caloric restriction mimetic; S. cerevisiae aged cells, superoxide DHE fluorescence; active compounds read low; superoxide response (% of plate mean), % at 10 µM; 330,000 compounds, 0.18% hits; AID 2690;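 active means superoxide response under a set limit, about three screen SD below normal, cut at about 65% in these data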;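 further: yeast aged for seven days with compound at 30 °C before DHE staining; 100% = average MFI of all compound-treated wells on the plate with controls excluded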
VIM-2 inhibitor: inhibitors of Pseudomonas aeruginosa VIM-2 metallo-beta-lactamase; 290,000 compounds, 0.89% hits; inhibition, % at 5.6 µM; purified VIM-2, nitrocefin hydrolysis, epi-absorbance fluorescence;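 active means inhibition above the mean of all tested compounds plus 3 SD, cutoff set per screening run, cut at about 7.5% in these data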;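 further: red hydrolysis product quenches plate fluorescence so inhibitors raise well fluorescence; 0% = enzyme with DMSO and 100% = DMSO without enzyme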
PHOSPHO1 inh: PHOSPHO1 (human) inhibition | Q8TCT1 | recombinant PHOSPHO1, absorbance phosphatase assay | inhibition, % at 13.3 µM | 290,000 compounds, 1.1% hits; in the data active means inhibition above about 60%
Target sequence (Q8TCT1 whole entry, looked up): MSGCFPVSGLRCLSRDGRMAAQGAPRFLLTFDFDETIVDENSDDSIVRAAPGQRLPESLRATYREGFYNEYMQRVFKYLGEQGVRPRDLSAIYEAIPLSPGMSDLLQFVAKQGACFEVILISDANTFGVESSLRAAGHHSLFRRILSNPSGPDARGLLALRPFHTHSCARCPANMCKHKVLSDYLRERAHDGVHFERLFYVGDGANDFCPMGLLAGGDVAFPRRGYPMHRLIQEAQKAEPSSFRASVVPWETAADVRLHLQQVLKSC
* hit, by the source's call; · = not tested or not shown.

SMILES	PvdQ inh	IMP-1 inhibitor	Yeast superoxide	VIM-2 inhibitor	PHOSPHO1 inh
COc1ccc(CCC(=O)Nc2nnc(C(C)(C)C)s2)cc1	-18.4	-1.3	104.4	-0.2	·
Clc1ccc(-c2cn3c(n2)SCC3)cc1	-0.6	0.3	100.0	-0.3	-5.3
COc1ccccc1C(=O)NC(=O)COC(=O)CNC(=O)c1ccccc1F	5.2	·	106.9	·	·
COc1ccc(N(CC(=O)O)S(=O)(=O)c2ccc(C)cc2)cc1Cl	15.5	-1.5	103.2	10.6*	49.8
CC1(C)Cc2c(C#N)c(N3CCN(C(=O)c4ccco4)CC3)nc(-c3ccco3)c2CS1	9.3	-1.9	110.2	-3.7	-3.2
c1cc(N2CCCC2)ccc1C(c1nnnn1C1CCCCC1)N1CCOCC1 (stereo not drawn)	-2.6	-3.2	100.0	-3.7	92.2*
CC(c1ccncn1)N(C)C(=O)c1ccc2oc(Cc3ccccc3)nc2c1 (stereo not drawn)	-0.2	-0.2	104.8	1.0	17.8
CCCc1cc(=O)n2[nH]c(-c3ccc(C)cc3)cc2n1	-5.9	-3.7	90.9	-2.4	-3.0
CCN(CC)CCN1C(=O)C(O)=C(C(C)=O)C1c1ccccc1[N+](=O)[O-] (stereo not drawn)	-9.2	-3.0	93.7	-0.7	29.8
COc1ccc(NC(=O)C(C)N2C(=O)C3CC=C(Cl)CC3C2=O)cc1 (stereo not drawn)	-6.0	-2.4	92.2	-2.2	-2.0
OCC[C@H]1C[C@@H](O)[C@H](O)[C@]2(OCc3ccccc32)O1	-10.7	·	92.7	·	·
CCOC(=O)COc1cc(OCC(=O)OCC)c2c3c(c(=O)oc2c1)CCCC3	-19.8	-2.2	95.8	9.4*	23.9
CCCN1CCc2c(sc(NC(=O)CCS(=O)(=O)c3ccccc3)c2C(=O)OC)C1	-17.0	0.4	96.4	-1.4	27.4
Fc1ccc(CSc2nncn2NCc2ccccc2)cc1	-7.5	-3.4	113.2	-1.4	-16.7
CCN1CCN(CCCNC(=O)c2ccc3c(Cl)c4c(nc3c2)CCCC4)CC1	-5.2	-0.6	102.5	11.3*	34.4
NS(=O)(=O)c1ccc(CCNC(=O)CCCOc2ccccc2)cc1	18.2	-4.7	102.5	-0.1	-15.2
O=C(NNC(=O)c1ccc2ccccc2c1)c1cccc(Br)c1	-10.2	·	·	·	·
O=C(N/N=C/c1cccc2ccccc12)c1cc2ccccc2o1	5.6	-0.5	·	-2.9	·
CCC(=O)N1N=C(c2ccc(Cl)cc2)CC1c1ccco1 (stereo not drawn)	-8.4	-3.3	98.4	9.5*	31.5
CCC(=O)Nc1ccc(C(=O)CSc2nnc(-c3ccc(O)cc3)n2CC2CCCO2)cc1 (stereo not drawn)	-2.0	-1.0	98.1	1.6	29.3
Cc1c(OC(=O)c2ccc([N+](=O)[O-])cc2)c2c(c[n+]1C)COC(C)(C)OC2	8.5	-2.1	93.4	-0.2	102.6*
COc1ccc(NC(C)C(=O)Nc2cccc(S(=O)(=O)N3CCOCC3)c2)cc1OC (stereo not drawn)	2.0	·	104.1	·	·
Cc1sc2ncnc(NCC3CCCO3)c2c1C (stereo not drawn)	-3.7	-2.8	93.6	2.2	60.1*
N#CC1(Cc2ccc(Cl)cc2)c2ccccc2C=CN1C(=O)c1ccccc1 (stereo not drawn)	14.6	-3.1	101.5	-1.9	34.9
CCOC(=O)Cc1csc(NC(=O)Nc2cccc(OC)c2)n1	-7.2	-2.6	59.4*	-2.8	-14.0
SMILES	PvdQ inh	IMP-1 inhibitor	Yeast superoxide	VIM-2 inhibitor	PHOSPHO1 inh
Cc1cc(C(=O)CN2C(=O)c3ccccc3S2(=O)=O)c(C)n1CC1CCCO1 (stereo not drawn)	-11.3	9.4*	117.7	5.9	13.5
CCC(C)(C)n1nnnc1C(c1cc2cc(C)ccc2[nH]c1=O)N1CCCc2ccccc21 (stereo not drawn)	-10.2	-4.6	120.3	-1.1	75.4*
O=C(CSc1nc2cc(S(=O)(=O)N3CCOCC3)ccc2o1)Nc1c(F)cccc1F	7.9	-0.1	98.7	-3.2	-163.9
Cc1ccc2occ(/C=N/NC(=O)c3ccc(Cl)cc3)c(=O)c2c1	-5.6	0.0	96.4	-4.0	23.8
Cn1c(-c2ccc(Br)o2)nc2cc(Br)ccc21	4.6	-1.2	90.7	8.0*	21.9
Cc1cc(=O)n2c3ccccc3n(CC(O)CN3CCCC3)c2c1C#N (stereo not drawn)	-0.9	-2.9	99.2	5.0	62.3*
CC(=O)c1c(C)[nH]c(C(=O)CN2C(=O)NC(CCc3ccccc3)C2=O)c1C (stereo not drawn)	-15.5	-2.4	116.6	0.0	3.8
Cc1c(OC(C(=O)O)c2ccccc2)ccc2c3c(c(=O)oc12)CCC3 (stereo not drawn)	-13.5	-1.9	·	7.7*	-3.4
CC(C)c1nnc(SCC(=O)NCCC2=CCCCC2)n1N	-8.5	-2.6	84.8	-3.4	92.2*
NS(=O)(=O)c1ccc(CCNC(=O)CCS(=O)(=O)c2ccc(Br)cc2)cc1	-12.7	7.8*	90.1	-0.6	15.0
CC(C)(C)NCC(O)CON=C1c2ccccc2-c2ccccc21 (stereo not drawn)	-10.7	1.2	113.5	7.8*	-17.9
COCC(=O)N1CCCC(C(=O)c2ccc(-c3ccccc3)c(F)c2)C1 (stereo not drawn)	-3.4	-2.0	95.1	-2.9	62.8*
Cc1cc(=O)n2c(sc3ccccc32)c1C#N	-3.2	-3.3	114.3	-1.9	10.8
O=C(COC(=O)CCc1nc2ccccc2c(=O)[nH]1)Nc1ccc(Cl)cn1	-18.6	-4.4	104.4	-1.6	74.5*
CC(=O)c1ccc(N2CCN(c3ccc4cc(S(=O)(=O)N5CCC(C)CC5)ccc4n3)CC2)cc1	-5.4	12.4*	99.9	-2.0	-4.1
COCCSc1ccccc1C(=O)N1CCc2ccccc2C1	-11.9	-2.4	82.0	-3.2	60.0*
Cc1ccc2[nH]c(C(=O)O)c(-c3ccccc3)c2c1	-0.7	3.3	105.9	9.9*	20.0
CC1(C)Cc2c(c(N3CCCC3)[nH]c(=S)c2C#N)CO1	·	-3.3	96.6	-2.8	66.6*
Cc1nc2ccccc2n1CCc1nc2c3ccccc3nc(=S)n2[nH]1	-7.0	-5.5	101.9	-6.5	85.7*
CC(=O)/C(=N/Nc1cccc(C)c1)N1CCOCC1	-17.8	-1.3	90.1	-1.1	92.4*
CCOC(=O)[C@@H]1[C@H]2COc3ccccc3[C@H]2N2C(=O)N(c3ccc(Cl)cc3)C(=O)[C@@]12C	1.9	-2.3	96.8	-1.9	4.0
CCC(=O)Nc1nc2c(OC)ccc(OC)c2s1	-7.9	4.9*	96.1	-0.5	-18.6
Cn1cc(C(=O)C(F)(F)F)c2ccccc21	-13.6	5.8*	115.6	1.7	15.9
CN(CCO)c1cc(N(C)CCO)c([N+](=O)[O-])cc1[N+](=O)[O-]	12.8	-4.2	103.1	-2.6	12.3
O=C1Nc2ccccc2S/C1=C/Nc1cccc(Cl)c1	-10.1	-1.9	83.9	7.8*	25.8
CCOC(=O)Nc1ccc2c(COC(=O)C(NS(=O)(=O)c3ccc(Cl)cc3)C(C)O)cc(=O)oc2c1 (stereo not drawn)	-18.8	·	132.8	·	·

Screening data from PubChem BioAssay.
